Assay outcomes (PubChem)
APJ antagonist: APJ receptor antagonism; CHO-K1 APJ beta-arrestin complementation, luminescence; inhibition, % at 20 µM; 330,000 tested, 0.32% active;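 active means inhibition above about 40% at 20 µM, limit read from the data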;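 further: cells challenged with 10 nM apelin-13 agonist together with compound; plate controls were apelin-13 plus DMSO wells for no effect and DMSO wells lacking apelin-13 for full effect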
Target sequence (P35414 whole entry, looked up): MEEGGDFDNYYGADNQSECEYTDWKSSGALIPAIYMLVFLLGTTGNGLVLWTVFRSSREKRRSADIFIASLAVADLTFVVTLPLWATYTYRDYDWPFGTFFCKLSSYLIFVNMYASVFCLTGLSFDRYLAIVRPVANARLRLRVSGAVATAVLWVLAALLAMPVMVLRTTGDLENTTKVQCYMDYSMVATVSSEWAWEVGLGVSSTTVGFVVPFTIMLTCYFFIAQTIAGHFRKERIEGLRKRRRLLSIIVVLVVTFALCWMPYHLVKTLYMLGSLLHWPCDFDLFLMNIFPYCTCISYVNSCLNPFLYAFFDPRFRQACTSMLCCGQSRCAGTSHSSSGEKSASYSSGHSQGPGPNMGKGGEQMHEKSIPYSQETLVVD
EBI2 block: EBI2 (human) antagonism | EBI2 beta-arrestin recruitment, luminescence, 7a,25-OHC stimulated | 360,000 tested, 0.81% active | P32249 | AID 651636 | inhibition, % at 5 µM; in the data active means inhibition above about 38%;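 further: enzyme fragment complementation signal reports receptor beta-arrestin coupling in cells; 0% = agonist plus DMSO wells and 100% = wells without agonist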
CXCR6 block: inhibitors of human CXCR6 receptor | O00574 | CHO-K1 PathHunter CXCR6 beta-arrestin, luminescence | inhibition, % at 20 µM | 360,000 tested, 0.36% active | AID 602244; in the data active means inhibition above about 34%, passing the limit was not always enough;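 further: antagonist mode with CXCL16 agonist at 10 nM final; 0% = 10 nM CXCL16 with DMSO and 100% = unstimulated wells without agonist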
Target sequence (O00574 whole entry, looked up): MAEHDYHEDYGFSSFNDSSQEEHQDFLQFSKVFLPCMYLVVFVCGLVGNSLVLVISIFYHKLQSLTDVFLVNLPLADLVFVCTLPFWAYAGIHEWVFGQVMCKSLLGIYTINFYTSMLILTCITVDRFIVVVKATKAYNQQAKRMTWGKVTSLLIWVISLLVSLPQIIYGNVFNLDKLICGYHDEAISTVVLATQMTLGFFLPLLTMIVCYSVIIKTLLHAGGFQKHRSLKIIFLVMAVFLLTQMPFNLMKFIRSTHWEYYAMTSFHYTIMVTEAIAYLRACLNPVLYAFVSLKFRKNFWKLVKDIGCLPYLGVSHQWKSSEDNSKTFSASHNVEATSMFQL
HTR2A ag: agonists of mouse serotonin 5-HT2A receptor (HTR2A) | CHO-K1 mHTR2A beta-arrestin complementation, luminescence; percent of 30 µM serotonin response | P35363 | activation, % at 7.6 µM | 360,000 tested, 0.66% active | AID 624169;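 active means activation above a run cutoff, the mean activation of all tested compounds plus 3 SD, cut at about 14% in these data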;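 further: 0% = plate median of compound wells and 100% = 30 µM serotonin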
APJ ag: APJ receptor agonism; AID 2520; 330,000 tested, 0.11% active; P35414; CHO-K1 APJ PathHunter beta-arrestin, luminescence; 0% DMSO wells, 100% apelin; activation, % at 20 µM;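 active means activation more than six SD over the plate average, tested at 20 µM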;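 further: 0% = DMSO alone and 100% = apelin-13 at 10 nM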
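Assay system – PathHunter CHO-K1 APJ (AGTRL-1) beta-arrestin reporter cells · Compound – one dose, 20 µM compound, 1% DMSO · Timing – compound 90 min 25 °C, reagent 1 h · Measured by – luminescence from split beta-galactosidase complementation, Galacton Star/Emerald II substrate · Measure – beta-arrestin recruitment to APJ as agonist activity, luminescent signal · Benchmarks – DMSO vs Apelin-13 10 nM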
CCR6 antagonist: blocks CCL20-driven beta-arrestin recruitment at human CCR6 | 340,000 tested, 0.49% active | inhibition, % at 20 µM | P51684 | CHO-K1 CCR6 PathHunter beta-arrestin, luminescence, CCL20-stimulated;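 active means compounds whose inhibition of the agonist-driven luminescence signal at 20 µM reaches about 50%, limit read from the data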;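 further: cells stimulated with CCL20 at 14 nM final; plate controls were DMSO with CCL20 for no effect and DMSO without agonist for full effect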
EBI2 antag conf: EBI2 (human) antagonism, single concentration confirmation; 2,400 tested, 29% active; shares compounds with EBI2 block; inhibition, % at 5 µM; EBI2 beta-arrestin luminescence, 7a,25-OHC antagonism;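 active means inhibition of at least 50%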
EBI2 ag: activates EBI2, counter-screen for EBI2 antagonists. shares compounds with EBI2 block. AID 652000. 2,400 tested, under 10 active. EBI2-expressing cells, agonist mode, luminescence, 60 min; 0% vehicle, 100% 7α,25-dihydroxycholesterol control. activation, % at 5 µM;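 active means activation of at least 50%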
bGal cs: beta-galactosidase inhibition counter-screen. 2,400 tested, 1% active. inhibition, % at 5 µM. purified beta-galactosidase, luminescent Galacton Star, 15 min. shares compounds with EBI2 block;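 active means replicate-average signal at least 3 plate SD below neutral wells, shown as high inhibition, flagging enzyme-inhibiting false positives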;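 further: 0% = DMSO wells with enzyme and 100% = wells lacking enzyme; higher means stronger loss of beta-gal luminescence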
Numbers without * were called inactive; / = no result shown. Sampled rows, rich in hits. Any-hit rate of the full collection: about 2.1%.

SMILES	APJ antagonist	EBI2 block	CXCR6 block	HTR2A ag	APJ ag	CCR6 antagonist	EBI2 antag conf	EBI2 ag	bGal cs
O=C(c1cc2cc(Cl)ccc2[nH]1)N1CCN(c2ccccc2F)CC1	-8.9	85.2*	0.8	-1.3	-1.1	-10.7	73.1*	0.7	7.4
COc1ccccc1N1CC(C(=O)Nc2ccc(S(=O)(=O)N3CCCC3)cc2)CC1=O (centres undefined)	2.7	-7.8	-1.9	-3.4	-0.6	-3.1	/	/	/
CC(C)(C)C1CCC(OCC(O)CN2CCN(Cc3ccccc3)CC2)CC1 (centres undefined)	11.5	-15.8	9.6	-5.5	-3.5	15.8	/	/	/
COc1ccc(CNC(=O)C2CCN(S(=O)(=O)c3ccc4c(c3)N(C(C)=O)CCO4)CC2)cc1	27.7	72.8*	-8.4	-3.4	-0.9	8.7	46.1	1.0	3.4
COc1ccc(/C=C/C(=O)N2CCN(c3ccccn3)CC2)cc1	11.9	93.2*	-2.7	6.4	-1.2	4.8	75.8*	-1.6	-8.0
O=C(/C=C/c1ccc(F)cc1)N1CCN(c2ncccn2)CC1	9.9	92.7*	-3.4	-2.0	-1.0	-1.9	78.2*	-0.8	-5.5
COc1ccc(OCc2nnc(SCC(=O)N3c4ccccc4Sc4ccc(Cl)cc43)o2)cc1	4.1	66.4*	-1.4	1.5	0.2	3.9	54.1*	0.8	-1.0
Cc1cccc(C(=O)OC2CCN(C)CC2)c1	-1.4	-13.1	-15.6	3.9	-6.3	1.2	/	/	/
Cc1cccnc1NCc1ccc(O)c2ncccc12	5.6	55.9*	6.8	-4.5	-5.2	8.7	22.2	0.5	7.2
Cc1ccc2nc(-c3cccnc3)cc(C(=O)Nc3ccccc3[N+](=O)[O-])c2c1	-30.7	48.5*	1.0	2.6	20.5	7.2	61.5*	0.9	4.9
CN1CCN(Cc2nc(N)nc(Nc3ccc4c(c3)OCCO4)n2)CC1	-7.5	1.0	0.4	-3.8	-5.1	2.2	/	/	/
O=C1CC2(CCN(C(=O)COc3ccc(Cl)cc3)CC2)Oc2ccccc21	-6.4	87.4*	0.6	-5.7	-0.2	8.6	64.0*	-1.2	-12.5
Cc1cc(Cl)cc(Cl)c1OCCOc1cccc2cccnc12	20.9	56.3*	-0.5	3.5	-2.8	24.4	39.3	3.7	0.9
O=S(=O)(c1ccccc1)c1cnc(-c2ccccc2)nc1N1CCCCC1	6.6	21.1	-8.0	-3.5	-3.8	13.0	/	/	/
Cc1noc(C)c1NC(=O)N(C)C[C@@H]1OCc2ccccc2-c2c(n(C)c3ccccc23)C(=O)N([C@H](C)CO)C[C@H]1C	/	-1.5	-4.5	-0.1	/	/	/	/	/
Cc1ccc(S(=O)(=O)N/N=C/c2cccn2-c2ccc(Cl)cc2)cc1	17.2	9.3	17.9	-1.9	-3.8	-2.0	/	/	/
Cc1nn(-c2ccccc2)c(C)c1/C=N/NC(=O)c1cc(-c2ccc(Cl)s2)[nH]n1	4.6	52.4*	-8.2	0.0	0.8	-6.1	30.3	1.2	9.9
Cc1cc(OCC(=O)N2CCN(c3ccccn3)CC2)c(C)cc1Br	0.3	53.1*	-0.9	3.6	-4.1	1.4	41.6	1.8	0.4
C[C@H](NC(=O)c1ncn2c1C(=O)NC[C@@H]2C)C(=O)OC(C)(C)C	/	-5.3	1.1	-1.2	/	/	/	/	/
CC(C)c1ccc(NC(=S)NCc2cccs2)cc1	-1.3	7.6	-5.4	-0.9	-0.5	13.5	/	/	/
Cc1ccc(CNC(=O)C2CCN(C(=O)Nc3ccc(C)cc3)CC2)cc1	3.5	61.6*	1.8	-3.5	-2.9	12.5	28.8	0.2	10.0
Nc1c(Cl)ncnc1N/N=C/c1ccc2ccccc2n1	/	62.2*	53.4*	-7.4	/	83.7*	83.6*	-2.5	11.2
C[C@H](CO)N1C[C@H](C)[C@H](CN(C)S(=O)(=O)c2ccccc2C#N)OCc2cnnn2CCCC1=O	/	-7.4	3.1	-1.7	/	/	/	/	/
CSCCCN1CC[C@@H](N2CCN(c3ccccc3F)CC2)[C@H](O)C1	-22.7	-4.0	0.4	8.2	-1.1	3.7	/	/	/
CCN(CC)S(=O)(=O)c1ccc(Nc2ccc(-c3ccc4c(c3)OCCO4)nn2)cc1	0.7	48.9*	-0.1	-4.5	3.6	-5.7	25.9	-1.2	-12.9
SMILES	APJ antagonist	EBI2 block	CXCR6 block	HTR2A ag	APJ ag	CCR6 antagonist	EBI2 antag conf	EBI2 ag	bGal cs
CCOC(=O)N1CCC(N2C(=O)c3ccccc3C2Nc2ccccc2C)CC1 (centres undefined)	5.5	2.1	11.2	-4.4	-6.2	-0.1	/	/	/
O=C(NCc1ccc2c(c1)OCO2)C1CCN(C(=O)Nc2ccc(Cl)cc2)CC1	7.1	46.0*	-2.8	-1.1	-4.5	8.5	5.8	-1.3	-12.4
COc1ccc(/C=C/C(=O)N2CCN(S(=O)(=O)c3ccccc3Br)CC2)cc1OC	1.1	73.8*	3.0	-4.7	1.7	7.4	49.4	-1.6	-12.5
COc1cccc(/C=N/Nc2nn3cnnc3c3ccccc23)c1O	-30.9	10.3	-1.1	-2.1	0.4	-7.6	/	/	/
Cc1ccc(C)c(N2CCN(C3CCCC(C)C3)CC2)c1 (centres undefined)	23.1	12.4	-2.0	-4.9	-5.4	1.2	/	/	/
CSc1ccccc1NC(=O)c1cc(-c2cccnc2)nc2ccc(Br)cc12	5.2	40.7*	7.9	-1.3	1.6	3.6	16.2	-0.6	-7.4
CCN1/C(=C2/OC(=S)N(C)C2=O)Sc2ccccc21	/	-8.1	-10.5	-2.0	/	5.9	/	/	/
CN(CCCNC(=O)C1CCC(CNS(=O)(=O)c2ccccc2)CC1)Cc1ccccc1 (centres undefined)	10.8	-6.7	-1.0	-8.1	-2.1	5.7	/	/	/
COc1ccc(C(=O)CNc2ccccc2Br)cc1	5.7	10.9	8.2	2.4	-7.1	15.7	/	/	/
O=C(Cc1cccc(NC(=O)C2CCCN(C(=O)C3CCCC3)C2)c1)Nc1ccc(C(=O)N2CCOCC2)cc1 (centres undefined)	/	-6.4	8.4	-2.0	/	-9.3	/	/	/
O=C(NNC(=O)C1CCN(S(=O)(=O)c2ccc(Cl)cc2)CC1)c1ccncc1	1.3	5.6	-6.8	2.3	-2.3	-7.1	/	/	/
CCOC(=O)C1(CCOc2ccccc2)CCN(Cc2cccc(-n3cccn3)c2)CC1	16.7	2.5	9.4	-4.8	-1.7	4.2	/	/	/
